Measurements reported in ChEMBL document CHEMBL1141705, “Optimization of a series of multi-isoform PI3 kinase inhibitors” (Bioorg Med Chem Lett, 2008).

How the values were obtained:
[1] = Distribution coefficient, log D of the compound; format: physicochemical; conditions: octanol/water
Summary of the method: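 logD was determined experimentally at pH 7.4.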

[2] = AUC in Han/Wistar rat at 3 mg/kg, po; format: ADME, organism-based; parameters: dose 3 mg/kg, route oral; conditions: plasma
Summary of the method: (§1)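 Han-Wistar rats received a single oral dose of 3 mg/kg. Plasma Cmax is reported in ng/mL and AUC in ng h/mL.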

[3] = Cmax in Han/Wistar rat at 3 mg/kg, po; format: ADME, organism-based; parameters: dose 3 mg/kg, route oral; conditions: in vivo; summary of the method: as §1

logD [1] | AUC [2] | Cmax [3] | Compound
2.32 | – | – | Cc1ccc(-c2ccc3c(c2)N(c2nc4c(s2)C(=O)NC(C)(C)C4)CCO3)nn1
– | 807 ng·h/mL | 187 ng/mL | COC[C@H](O)Cn1cc(-c2ccc3c(c2)N(c2nc4c(s2)C(=O)NC(C)(C)C4)CCO3)cn1
2.39 | 345 ng·h/mL | 105 ng/mL | Cc1ccc(Nc2ccc3c(c2)N(c2nc4c(s2)C(=O)NC(C)(C)C4)CCO3)nn1
0.6 | – | – | CC1(C)Cc2nc(N3CCOc4ccc(Nc5ccc(N6CCNCC6)nn5)cc43)sc2C(=O)N1
1.76 | – | – | CN1CCN(c2ccc(Nc3ccc4c(c3)N(c3nc5c(s3)C(=O)NC(C)(C)C5)CCO4)nn2)CC1
1.97 | – | – | Cc1cc(C)c(Nc2ccc3c(c2)N(c2nc4c(s2)C(=O)NC(C)(C)C4)CCO3)nn1
3.57 | 591 ng·h/mL | 139 ng/mL | CCn1nc(C)c(-c2ccc3c(c2)N(c2nc4c(s2)C(=O)NC(C)(C)C4)CCO3)c1C
2.19 | 495 ng·h/mL | 159 ng/mL | COCC(O)Cn1cc(-c2ccc3c(c2)N(c2nc4c(s2)C(=O)NC(C)(C)C4)CCO3)cn1 (stereo unspecified)
2.94 | – | – | CC1(C)Cc2nc(N3CCOc4ccc(-c5cnn(Cc6cccnc6)c5)cc43)sc2C(=O)N1
3 | – | – | Cc1nn(C)cc1-c1ccc2c(c1)N(c1nc3c(s1)C(=O)NC(C)(C)C3)CCO2
3.72 | – | – | CC1(C)Cc2nc(N3CCOc4ccc(Nc5ccc(-c6ccccc6)nn5)cc43)sc2C(=O)N1
2.45 | – | – | CC1(C)Cc2nc(N3CCOc4ccc(-c5ccc(N6CCNCC6)nn5)cc43)sc2C(=O)N1
1.16 | – | – | CC1(C)Cc2nc(N3CCOc4ccc(-c5cnn(CCN)c5)cc43)sc2C(=O)N1
1.98 | – | – | Cn1ncc(-c2ccc3c(c2)N(c2nc4c(s2)C(=O)NC(C)(C)C4)CCO3)c1N
3.04 | – | – | Cc1n[nH]c(C)c1-c1ccc2c(c1)N(c1nc3c(s1)C(=O)NC(C)(C)C3)CCO2
2.74 | 1000 ng·h/mL | 195 ng/mL | CC(C)(O)Cn1cc(-c2ccc3c(c2)N(c2nc4c(s2)C(=O)NC(C)(C)C4)CCO3)cn1
1.75 | – | – | CN1CCN(c2ccc(-c3ccc4c(c3)N(c3nc5c(s3)C(=O)NC(C)(C)C5)CCO4)nn2)CC1
2.3 | – | – | Cc1nn(CC(C)(C)O)c(C)c1-c1ccc2c(c1)N(c1nc3c(s1)C(=O)NC(C)(C)C3)CCO2
2.61 | – | – | CN(C)c1ccc(-c2ccc3c(c2)N(c2nc4c(s2)C(=O)NC(C)(C)C4)CCO3)nn1
0.22 | – | – | COc1ccc(-c2ccc3c(c2)N(c2nc4c(s2)C(=O)NC(C)(C)C4)CCO3)nn1
2.68 | – | – | CC1(C)Cc2nc(N3CCOc4ccc(-c5cn[nH]c5)cc43)sc2C(=O)N1
2.63 | – | – | Cn1cc(-c2ccc3c(c2)N(c2nc4c(s2)C(=O)NC(C)(C)C4)CCO3)cn1
2.73 | – | – | CCn1cc(-c2ccc3c(c2)N(c2nc4c(s2)C(=O)NC(C)(C)C4)CCO3)cn1
3.91 | 455 ng·h/mL | 103 ng/mL | CC1(C)Cc2nc(N3CCOc4ccc(-c5cnn(Cc6ccccc6)c5)cc43)sc2C(=O)N1
2.74 | – | – | COc1ccc(Nc2ccc3c(c2)N(c2nc4c(s2)C(=O)NC(C)(C)C4)CCO3)nn1
1.94 | 78 ng·h/mL | 14 ng/mL | CC1(C)Cc2nc(N3CCOc4ccc(-c5ccc(N)nn5)cc43)sc2C(=O)N1
3.23 | – | – | Cc1nn(C)c(C)c1-c1ccc2c(c1)N(c1nc3c(s1)C(=O)NC(C)(C)C3)CCO2
0.38 | – | – | Cc1nn(CCCN)cc1-c1ccc2c(c1)N(c1nc3c(s1)C(=O)NC(C)(C)C3)CCO2
